Measurements as given in ChEMBL document CHEMBL1142645, “New variotin analogues from Aspergillus viridi-nutans” (2000).
Converted amounts (≈) assume the structure as drawn. The source made the active and inactive calls. The rule behind the calls is not given here.

Experiments:
Nadsonia fulvescens [1] = experiment: Antifungal activity against Nadsonia fulvescens ATCC 24236 upto 100 ug/mL after 24 hrs by microtiter plate assay; format: functional, organism-based
How it was run: (§1)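 Broth microdilution in microtiter plates, following an earlier published method. Each test fungus was inoculated at 1×10^5 spores/mL. Plates were incubated for 24 h at 27 °C, and antifungal activity was then scored.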

Eremothecium coryli [2] = experiment: Antifungal activity against Nematospora coryli ATCC 10647 upto 100 ug/mL after 24 hrs by microtiter plate assay; format: functional, organism-based; how it was run: as §1
Fusarium oxysporum = experiment: Antifungal activity against Fusarium oxysporum CBS 149.25 upto 100 ug/mL after 24 hrs by microtiter plate assay; format: functional, organism-based; how it was run: as §1
Paecilomyces variotii [3] = experiment: Antifungal activity against Paecilomyces variotii ETH 114646 upto 100 ug/mL after 24 hrs by microtiter plate assay; format: functional, organism-based; how it was run: as §1
Rhodotorula glutinis [4] = experiment: Antifungal activity against Rhodotorula glutinis ATCC 26085 upto 100 ug/mL after 24 hrs by microtiter plate assay; format: functional, organism-based; how it was run: as §1
Nadsonia fulvescens [5] = experiment: Antifungal activity against Nadsonia fulvescens ATCC 24236 after 24 hrs by microtiter plate assay; format: functional; details: ATCC 24236, 24 h; how it was run: as §1
Eremothecium coryli [6] = experiment: Antifungal activity against Nematospora coryli ATCC 10647 after 24 hrs by microtiter plate assay; format: functional; details: ATCC 10647, 24 h; how it was run: as §1
Paecilomyces variotii [7] = experiment: Antifungal activity against Paecilomyces variotii ETH 114646 after 24 hrs by microtiter plate assay; format: functional; how it was run: as §1
Rhodotorula glutinis [8] = experiment: Antifungal activity against Rhodotorula glutinis ATCC 26085 after 24 hrs by microtiter plate assay; format: functional; details: ATCC 26085, 24 h; how it was run: as §1
HeLa = experiment: Cytotoxicity against human HeLa S3 cells by Giemsa staining; format: functional
L1210 = experiment: Cytotoxicity against mouse L1210 cells by Giemsa staining; format: functional
HL-60 = experiment: Cytotoxicity against human HL60 cells by Giemsa staining; format: functional

Row | MIC (Nadsonia fulvescens [5]) | MIC (Eremothecium coryli [6]) | MIC (Paecilomyces variotii [7]) | MIC (Rhodotorula glutinis [8]) | SMILES | Activity (Nadsonia fulvescens [1]) | Activity (Eremothecium coryli [2]) | Activity (Fusarium oxysporum) | Activity (Paecilomyces variotii [3]) | Activity (Rhodotorula glutinis [4]) | IC90 (HeLa) | IC90 (L1210) | IC90 (HL-60)
1 |  |  |  |  | CCCCC(/C=C(C)/C=C/C=C/C(=O)N1CCCC1CO)OC (configuration not stated) | inactive | inactive | inactive | inactive | inactive |  |  | 
2 | 1 µg/mL (≈ 3.43 µM) | 1 µg/mL (≈ 3.43 µM) | 1 µg/mL (≈ 3.43 µM) | 1 µg/mL (≈ 3.43 µM) | CCCC[C@@H](O)/C=C(C)/C=C/C=C/C(=O)N1CCCC1=O [PECILOCIN] |  |  |  |  |  |  |  | 
3 |  |  |  |  | CCCCC(O)/C=C(C)/C=C/C=C/C(=O)N1CCCC1CO (configuration not stated) [VIRIDITIN] | inactive | inactive | inactive | inactive | inactive | 25 µg/mL (≈ 81.3 µM) | 25 µg/mL (≈ 81.3 µM) | 25 µg/mL (≈ 81.3 µM)
